Assay outcomes: PubChem, several laboratories
Only some compounds are listed: those with a hit (about 2.3% of all), similar ones and a draw of the others.
PP1 inh: PP1-alpha (human) inhibition in PP5 counter-screen. purified PP1alpha, OMFP fluorescence. inhibition, % at 6.7 µM. hit rate 0.9% among 320,000. AID 2235;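 active means inhibition above the mean inhibition of all tested compounds plus 3 SD, computed separately for each screening campaign, cut at about 15% in these data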
Fh CTSL1 inh: cathepsin L1 inhibition, PFM18AAP counter-screen; recombinant F. hepatica cathepsin L1, Z-Leu-Arg-MCA fluorescence; inhibition, % at 5.96 µM; hit rate 0.49% among 300,000;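 active means inhibition above the mean of all tested compounds plus 3 SD, set per screening campaign, cut at about 17% in these data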;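 further: 0% = plate median of test compound wells and 100% = 1 µM Z-Phe-Ala-diazomethylketone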
PREPL inhibitor: human PREPL enzyme inhibition. Q4J6C6. recombinant PREPL, fluorescence polarization activity-based probe. inhibition, % at 5.96 µM. hit rate 0.68% among 320,000; in the data active means inhibition above about 43%;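 further: 0% = enzyme with DMSO and 100% = wells lacking enzyme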
Target sequence (Q4J6C6 whole entry, looked up): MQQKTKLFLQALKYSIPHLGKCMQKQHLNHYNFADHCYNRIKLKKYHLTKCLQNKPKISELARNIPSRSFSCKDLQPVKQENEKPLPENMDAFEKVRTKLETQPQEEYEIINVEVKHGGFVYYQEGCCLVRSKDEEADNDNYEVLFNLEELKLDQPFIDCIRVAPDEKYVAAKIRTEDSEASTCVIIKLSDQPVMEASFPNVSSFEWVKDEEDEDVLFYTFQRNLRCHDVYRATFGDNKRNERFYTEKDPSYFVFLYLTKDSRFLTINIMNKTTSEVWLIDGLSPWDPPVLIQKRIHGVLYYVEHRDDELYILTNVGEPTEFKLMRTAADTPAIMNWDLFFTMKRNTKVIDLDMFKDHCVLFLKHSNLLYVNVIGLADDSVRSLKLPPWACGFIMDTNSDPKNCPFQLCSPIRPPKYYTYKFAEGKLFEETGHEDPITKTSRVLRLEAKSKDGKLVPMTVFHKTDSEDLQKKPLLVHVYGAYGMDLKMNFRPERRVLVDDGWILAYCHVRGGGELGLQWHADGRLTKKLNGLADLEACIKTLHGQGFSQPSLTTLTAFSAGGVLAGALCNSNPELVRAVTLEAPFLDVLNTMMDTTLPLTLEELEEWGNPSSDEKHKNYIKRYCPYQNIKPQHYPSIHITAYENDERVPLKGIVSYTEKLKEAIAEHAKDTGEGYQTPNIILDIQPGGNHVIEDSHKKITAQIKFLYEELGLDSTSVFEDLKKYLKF
PP5 inh: PP5 (human) phosphatase inhibition; hit rate 0.18% among 320,000; purified PP5c, OMFP substrate fluorescence; inhibition, % at 6.7 µM; P53041;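 active means inhibition above the campaign's mean inhibition across all tested compounds plus 3 SD, cut at about 9.5% in these data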;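 further: 0% = DMSO only and 100% = 100 µM cantharidin control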
UCH37 inh: blocks the human deubiquitinase UCH37; Q9Y5K5; purified proteasome/UCH37, Ub-AMC cleavage fluorescence; inhibition, % (concentration not given with the values); hit rate 0.33% among 330,000; AID 588478;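 active means mean inhibition over replicate wells above about 20%, limit read from the data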;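 further: 0% = compound-free wells with enzyme and 100% = wells lacking proteasome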
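Schedule: 30 min plus 25 min, room temperature / Material: human UCH37 within purified proteasomes / Technique: AMC fluorescence intensity at 355/460 nm / Buffer or medium: pH 7.4 Tris-HCl (50 mM) with ovalbumin, ATP-MgCl2, DTT / Controls: wells without proteasome as full block, compound-free enzyme plus substrate as uninhibited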
UBC13 inh: human UBC13 polyubiquitination inhibition; hit rate 0.47% among 330,000; UBC13 polyubiquitin chain formation, TR-FRET; P61088; inhibition, % at 20 µM; in the data active means inhibition above about 45%, passing the limit was not always enough
PP1 inh confirm: confirmation of human PP1 phosphatase inhibitors; shares compounds with PP1 inh; purified PP1alpha, OMFP substrate fluorescence; inhibition, % at 6.7 µM; hit rate 52% among 1,900; AID 2358;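 active means mean PP1 inhibition above a set limit taken from the earlier primary screen, cut at about 15% in these data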
PP5 counter: counter-screen for PP1 inhibitors: human PP5 phosphatase inhibition | shares compounds with PP1 inh | purified PP5c, OMFP fluorescence | inhibition, % at 6.7 µM | hit rate 4% among 1,900;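 active means mean PP5 inhibition over triplicate wells above about 9.5% taken from the earlier PP1 screen, limit read from the data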
Numbers without * were called inactive; i = inactive; · = no result shown.

SMILES	PP1 inh	Fh CTSL1 inh	PREPL inhibitor	PP5 inh	UCH37 inh	UBC13 inh	PP1 inh confirm	PP5 counter
CN1CCN(c2ccccc2/C=N/NC(=O)c2cccnc2)CC1	-4	-2	0	1	·	-5	·	·
Cc1cc[n+](CC(=O)Nc2ccccc2)cc1	1	4	12	-2	2	-3	·	·
COc1ccc(C=NNC(=O)Cn2cnc3ccccc3c2=O)cc1	·	·	·	·	3	·	·	·
CC1CCc2c(sc(NC(=O)C(=O)NCc3ccco3)c2C#N)C1 (stereo not drawn)	20*	-1	-3	2	-1	-12	21*	-3
Cc1ccc(C(C)C)c(OCc2ccc(C(=O)N/N=C/c3ccc(O)cc3O)cc2)c1	26*	-1	13	2	·	·	34*	-2
Oc1c(CN2CCN(c3ccccc3)CC2)cc(Br)c2cccnc12	29*	8	28	5	2	·	32*	-3
O=C(O)CC1SC(=NN=C2CCCCCC2)N(c2ccccc2)C1=O (stereo not drawn)	·	·	·	·	2	·	·	·
O=C(N(c1ccccc1)c1ccccc1)N(c1ccccc1)c1ccccc1	1	2	-2	2	-3	4	·	·
COCCN(C(=O)COC(=O)Cc1ccc(Cl)cc1Cl)c1c(N)n(Cc2ccccc2)c(=O)[nH]c1=O	81*	0	8	-1	-2	0	-1	-1
C=CCOC(=O)C1=C[C@H](c2csc3ccccc23)C[C@H](OCc2ccc(CO)cc2)O1	22*	2	21	3	3	8	4	-2
CCCn1c(=O)c(C(=O)NNC(=O)c2cccc([N+](=O)[O-])c2)c(O)c2ccccc21	20*	2	5	0	4	-18	19*	-1
CCc1ccccc1OCC(=O)Nc1nc(-c2cccnc2)cs1	45*	3	-3	10*	-2	-15	44*	1
COc1ccc(/C=C/C(=O)Oc2ccc(C=NNC(=O)COc3c(C)cccc3C)cc2)cc1	·	·	·	·	-4	·	·	·
O=C(NCCc1ccccc1)C(=O)NN=Cc1ccccc1C(F)(F)F	·	·	·	·	1	·	·	·
O=C(C[n+]1cccc2ccccc21)c1ccc([N+](=O)[O-])cc1	1	-2	27	0	5	-13	·	·
Cc1ccc(NC(=O)c2ccc(=O)n(CC(=O)Nc3ccccc3)n2)cc1	-5	-4	-11	3	1	-6	·	·
COc1ccc(-c2c[n+]3c4n2CCCCC4=C(c2ccc(Br)cc2)C3)cc1	33*	3	49*	2	i	·	-11	-1
O=c1cc(CN2CCc3ccccc32)nc2sccn12	24*	-2	5	2	0	1	31*	-3
O=c1c2ccccc2nc2n1CCCCC2	4	1	13	3	2	-4	·	·
O=C(CSc1nnc(-c2ccccc2O)o1)Oc1ccc(OCc2ccccc2)cc1	24*	1	1	2	-92	18	30*	-5
Cc1ccc(S(=O)(=O)NN=Cc2cn(-c3ccccc3)nc2-c2ccccc2)cc1	·	·	·	·	4	·	·	·
C=CCOC(=O)C(=O)/C=C/c1ccc2c(c1)Cc1ccccc1-2	21*	4	-2	2	2	-17	18*	0
O=C(CCN1C(=O)C2CCCCC2C1=O)N1CCN(S(=O)(=O)c2ccccc2)CC1 (stereo not drawn)	33*	2	6	2	-2	-8	-2	-1
Cc1ccc(-c2nn(-c3ccccc3)cc2CO)cc1	0	1	9	1	2	2	·	·
Cc1cc(-c2n[nH]c(=S)n2N=Cc2c[nH]c3ccccc23)n[nH]1	·	·	·	·	4	·	·	·
SMILES	PP1 inh	Fh CTSL1 inh	PREPL inhibitor	PP5 inh	UCH37 inh	UBC13 inh	PP1 inh confirm	PP5 counter
CN1CCN(CCCNC(=O)C2CCN(c3nnc(-n4cccc4)s3)CC2)CC1	-1	-5	15	2	2	12	·	·
O=C(Nc1ccc(S(=O)(=O)Nc2nccs2)cc1)c1ccc(N2C(=O)c3ccccc3C2=O)cc1	28*	8	-3	-2	-1	-7	15	-1
COc1ccc(C(=O)NN=c2oc3ccccc3cc2C(=O)NCc2ccccc2)cc1	·	·	·	·	1	·	·	·
COc1ccc(C(=O)CSc2nnc(CNc3ccc(C)cc3C)n2Cc2ccco2)cc1	23*	6	-5	9	4	6	8	1
CCCS/C(N)=N/N=Cc1ccccc1O	·	·	·	·	1	·	·	·
COc1ccccc1CNC(=O)CCCC(=O)n1nc(C)c2ccccc21	-3	-2	-12	3	1	23	·	·
CCOC(=O)c1oc2ccccc2c1NC(=O)c1ccco1	-1	8	7	-7	0	0	·	·
CC(C)NC(=O)c1ccc(NC(=O)CC2SC(N3CCCC3)=NC2=O)cc1 (stereo not drawn)	-5	·	2	-1	5	7	·	·
COc1ccc(C=NNC(=O)c2cccc([N+](=O)[O-])c2)cc1OC	·	·	·	·	6	·	·	·
COC(=O)c1c(NC(=O)C(=O)NCCCN2CCOCC2)sc2c1CC(C)(C)OC2	-2	-1	-5	1	5	15	·	·
COc1ccc(/C=C/C(=O)NC(=S)Nc2cc([N+](=O)[O-])ccc2O)cc1OC	43*	2	8	2	1	-69	39*	-2
COc1ccc(/C=C/C(=O)NC2CCCCC2C)cc1 (stereo not drawn)	-4	-1	-6	0	3	-4	·	·
CC1CCCC(NC(=O)COC(=O)c2ccccc2[N+](=O)[O-])C1C (stereo not drawn)	-1	4	7	3	2	-10	·	·
O=C(Nc1nnc(C2CC2)s1)c1ccc(Cl)c(S(=O)(=O)N2CCc3ccccc3C2)c1	20*	2	-3	4	-4	-9	21*	-2
COc1cc(C=NNC(=O)c2ccc3ccccc3c2)ccc1Oc1ccc([N+](=O)[O-])cn1	·	·	·	·	6	·	·	·
CCCCCc1c2c(cc(O)c1C(=O)O)OC(=O)c1c(cc(OC)cc1C(=O)CCCC)O2	25*	4	-1	5	16	-15	28*	2
CCn1c(=O)c(C(=O)Nc2ncccc2C)c(O)c2ccccc21	21*	1	2	-2	-1	17	25*	-1
CCCCn1c(SCC(=O)NCc2ccco2)nc2c(sc3ccccc32)c1=O	22*	0	-5	-2	-11	-12	24*	-2
COc1cccc(=O)c2c(C)n(CC(=O)c3ccccc3)c(C)c12	23*	1	20	1	2	-5	0	-4
